Laboratory results as given in ChEMBL document CHEMBL4392836, “Second-generation aryl isonitrile compounds targeting multidrug-resistant Staphylococcus aureus” (Bioorg Med Chem, 2019).
≈ marks a conversion by molar mass, not a printed value. Calls of active or inactive are those of the source. The calls are words filed in the database; no cut-off is given here.

Columns and labels:
Staphylococcus aureus [1] = assay: Antibacterial activity against methicillin-resistant Staphylococcus aureus NRS123 USA400 after 18 to 24 hrs by broth microdilution assay; format: functional
In short: (§1)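 CLSI broth microdilution with modifications. Bacteria cultured in TSB and exposed to compounds or control antibiotics in triplicate. Plates incubated aerobically at 37 °C for 18–24 h. MIC is the lowest concentration preventing visible growth.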

Escherichia coli [2] = assay: Antibacterial activity against AcrAB-TolC deficient Escherichia coli […] after 18 to 24 hrs in presence of colistin by broth microdilution method; format: functional
In short: (§2)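 To permeabilize the outer membrane, CLSI broth microdilution in TSB (triplicate) was run with subinhibitory colistin: ¼ × MIC for A. baumannii, E. cloacae and E. coli strains, and P. aeruginosa; ½ × MIC for K. pneumoniae. Plates incubated aerobically at 37 °C for 18–24 h. MIC taken as the lowest concentration with no visible growth.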

Enterobacter cloacae [3] = assay: Antibacterial activity against Enterobacter cloacae BAA1134 after 18 to 24 hrs by broth microdilution assay; format: functional
In short: (§3)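 Broth microdilution MIC per CLSI guidelines with modifications. Bacteria grown in TSB and exposed to compounds or control antibiotics in triplicate. Plates incubated aerobically at 37 °C for 18–24 h. MIC taken as the lowest concentration with no visible growth.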

Enterococcus faecium = assay: Antibacterial activity against vancomycin-resistant Enterococcus faecium ATCC 700221 after 18 to 24 hrs by broth microdilution assay; format: functional
In short: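 Broth microdilution per CLSI with modifications. Cultured in BHI and exposed to compounds in triplicate. Incubated aerobically at 37 °C for 18–24 h. MIC read as the lowest concentration with no visible growth.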

Escherichia coli [4] = assay: Antibacterial activity against Escherichia coli BW25113 after 18 to 24 hrs in absence of colistin by broth microdilution method; format: functional; in short: as §3
Staphylococcus aureus [5] = assay: Antibacterial activity against methicillin-resistant Staphylococcus aureus NRS119 after 18 to 24 hrs by broth microdilution assay; format: functional; in short: as §1
Staphylococcus aureus [6] = assay: Antibacterial activity against vancomycin-resistant Staphylococcus aureus VRS11a after 18 to 24 hrs by broth microdilution assay; format: functional; in short: as §1
Enterobacter cloacae [7] = assay: Antibacterial activity against Enterobacter cloacae BAA1134 after 18 to 24 hrs in presence of colistin by broth microdilution assay; format: functional; in short: as §2
Staphylococcus aureus [8] = assay: Bacteriostatic activity against methicillin-resistant Staphylococcus aureus USA400 NRS123 at 4 times MIC measured after 24 hrs by time-kill assay; format: functional, organism-based
Pseudomonas aeruginosa [9] = assay: Antibacterial activity against Pseudomonas aeruginosa ATCC 15442 after 18 to 24 hrs by broth microdilution assay; format: functional; in short: as §3
Klebsiella pneumoniae [10] = assay: Antibacterial activity against Klebsiella pneumoniae ATCC BAA-1705 after 18 to 24 hrs in presence of colistin by broth microdilution assay; format: functional; in short: as §2
[11] = Toxicity in wounded skin area of Balb/c mouse infected with methicillin-resistant Staphylococcus aureus USA300 at 2% administered topically twice daily for 5 consecutive days measured 4 times daily during compound dosing; details: in vivo, topical_or_ocular
In short: (§4)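 Female Balb/c mice with intradermal MRSA USA300 abscesses were treated topically twice daily for 5 days with a 2% suspension in petroleum jelly, alongside a vehicle group. Mice were checked at least four times daily during infection and treatment for adverse reactions. Wounds were examined for inflammation and toxicity.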

Streptococcus pneumoniae = assay: Antibacterial activity against penicillin-resistant Streptococcus pneumoniae ATCC 700677 after 18 to 24 hrs by broth microdilution assay; format: functional
In short: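 CLSI broth microdilution with modifications. Bacteria exposed to compounds in triplicate and incubated at 37 °C with 5% CO₂ for 18–24 h. MIC is the lowest concentration preventing visible growth.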

[12] = Cytotoxicity against human HaCaT cells assessed as cell viability at 128 uM measured after 24 hrs by MTS assay; format: cell-based; details: read-out: Activity
In short: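 HaCaT keratinocytes grown in DMEM with 10% FBS at 37 °C, 5% CO₂. Compounds tested at 16, 32, 64 and 128 µM in triplicate for 24 h; controls received matching DMSO. Viability expressed as percent of DMSO-treated cells (mean ± SD).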

[13] = system: Staphylococcus epidermidis; assay: Antibacterial activity against methicillin-resistant Staphylococcus epidermidis NRS101 after 18 to 24 hrs by broth microdilution assay; format: functional; in short: as §1
Mus musculus = assay: Induction of inflammation in wounded skin area of Balb/c mouse infected with methicillin-resistant Staphylococcus aureus USA300 at 2% administered topically twice daily for 5 consecutive days measured 4 times daily during compound dosing; format: organism-based; details: in vivo, topical_or_ocular; in short: as §4
Staphylococcus aureus [14] = assay: Antibacterial activity against methicillin-resistant Staphylococcus aureus USA300 infected in Balb/c mouse assessed as reduction in bacterial burden in wounded skin area at 2% administered topically twice daily for 5 consecutive days measured 12 hrs post last dose relative to control; format: functional; set-up: scale not given: the % may be the effect or the level left
In short: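 Eight-week-old female Balb/c mice (n = 5 per group) received an intradermal injection of 40 μL of 1.32 × 10⁹ CFU/mL MRSA USA300. From abscess formation (~48 h), a 2% suspension in petroleum jelly was applied topically twice daily for 5 days, with a vehicle-only group. Mice were euthanized 12 h after the last dose. Wounds were homogenized in PBS, serially diluted and plated on mannitol salt agar (≥16 h, 37 °C). CFU reduction was calculated against vehicle.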

Escherichia coli [15] = assay: Antibacterial activity against AcrAB-TolC deficient Escherichia coli […] after 18 to 24 hrs in absence of colistin by broth microdilution method; format: functional; in short: as §3
Klebsiella pneumoniae [16] = assay: Antibacterial activity against Klebsiella pneumoniae ATCC BAA-1705 after 18 to 24 hrs by broth microdilution assay; format: functional; in short: as §3
Staphylococcus aureus [17] = assay: Antibacterial activity against vancomycin-resistant Staphylococcus aureus VRS10 after 18 to 24 hrs by broth microdilution assay; format: functional; in short: as §1
Staphylococcus aureus [18] = assay: Antibacterial activity against methicillin-resistant Staphylococcus aureus NRS385 USA500 after 18 to 24 hrs by broth microdilution assay; format: functional; in short: as §1
Staphylococcus aureus [19] = assay: Antibacterial activity against methicillin-resistant Staphylococcus aureus USA300 NRS384 after 18 to 24 hrs by broth microdilution assay; format: functional; in short: as §1
Escherichia coli [20] = assay: Antibacterial activity against Escherichia coli BW25113 after 18 to 24 hrs in presence of colistin by broth microdilution method; format: functional; in short: as §2
Pseudomonas aeruginosa [21] = assay: Antibacterial activity against Pseudomonas aeruginosa ATCC 15442 after 18 to 24 hrs in presence of colistin by broth microdilution assay; format: functional; in short: as §2
Acinetobacter baumannii [22] = assay: Antibacterial activity against Acinetobacter baumannii BAA1605 after 18 to 24 hrs in presence of colistin by broth microdilution assay; format: functional; in short: as §2
Staphylococcus aureus [23] = assay: Antibacterial activity against methicillin-sensitive Staphylococcus aureus NRS107 after 18 to 24 hrs by broth microdilution assay; format: functional; in short: as §1
Acinetobacter baumannii [24] = assay: Antibacterial activity against Acinetobacter baumannii BAA1605 after 18 to 24 hrs by broth microdilution assay; format: functional; in short: as §3

## COc1cc(/C=C/c2ccc(C#N)cc2)cc(OC)c1
Staphylococcus aureus [1]
  MIC: 64 µM (≈ 17 µg/mL)

## N#Cc1ccc(/C=C/c2ccc(C#N)cc2)cc1
Escherichia coli [2]
  MIC: > 64 µM
Enterobacter cloacae [3]
  MIC: > 64 µM
Enterococcus faecium
  MIC: > 64 µM
Staphylococcus aureus [1]
  MIC: 8 µM (≈ 1.84 µg/mL)
Escherichia coli [4]
  MIC: > 64 µM
Staphylococcus aureus [5]
  MIC: 1 µM (≈ 0.23 µg/mL)
Staphylococcus aureus [6]
  MIC: 8 µM (≈ 1.84 µg/mL)
Enterobacter cloacae [7]
  MIC: 4 µM
Staphylococcus aureus [8]
  Activity: Active
Pseudomonas aeruginosa [9]
  MIC: > 64 µM
Klebsiella pneumoniae [10]
  MIC: > 64 µM
[11]
  Activity: Non-Toxic
Streptococcus pneumoniae
  MIC: 8 µM (≈ 1.84 µg/mL)
[12]
  viability at 24 h, 128 µM: > 90%
[13]
  MIC: 1 µM (≈ 0.23 µg/mL)
Mus musculus
  Activity: Non-Toxic
Staphylococcus aureus [14]
  Activity: 79.02%
Escherichia coli [15]
  MIC: > 64 µM
Klebsiella pneumoniae [16]
  MIC: > 64 µM
Staphylococcus aureus [17]
  MIC: 8 µM (≈ 1.84 µg/mL)
Staphylococcus aureus [18]
  MIC: 8 µM (≈ 1.84 µg/mL)
Staphylococcus aureus [19]
  MIC: 2 µM (≈ 0.461 µg/mL)
Escherichia coli [20]
  MIC: > 64 µM
Pseudomonas aeruginosa [21]
  MIC: > 64 µM
Acinetobacter baumannii [22]
  MIC: 16 µM
Staphylococcus aureus [23]
  MIC: 4 µM (≈ 0.921 µg/mL)
Acinetobacter baumannii [24]
  MIC: > 64 µM

## N#Cc1ccc(/C=C/c2ccc(F)cc2)cc1
Staphylococcus aureus [1]
  MIC: 64 µM (≈ 14.3 µg/mL)

## N#Cc1ccccc1/C=C/c1ccccc1
Staphylococcus aureus [5]
  MIC: 4 µM (≈ 0.821 µg/mL)
Staphylococcus aureus [19]
  MIC: 4 µM (≈ 0.821 µg/mL)

## CC/C(=C\c1ccccc1C#N)c1ccccc1
Staphylococcus aureus [19]
  MIC: 4 µM (≈ 0.933 µg/mL)

## N#Cc1ccc(/C=C/c2ccco2)cc1
Staphylococcus aureus [1]
  MIC: 32 µM (≈ 6.25 µg/mL)

## N#Cc1ccc(/C=C/c2ccc3ccccc3n2)cc1
Staphylococcus aureus [1]
  MIC: 8 µM (≈ 2.05 µg/mL)
Staphylococcus aureus [5]
  MIC: 4 µM (≈ 1.03 µg/mL)
Staphylococcus aureus [17]
  MIC: 32 µM (≈ 8.2 µg/mL)
Staphylococcus aureus [19]
  MIC: 4 µM (≈ 1.03 µg/mL)

## N#Cc1ccc(/C=C/c2ccnc3ccccc23)cc1
Staphylococcus aureus [1]
  MIC: > 64 µM

## N#Cc1ccc(CCc2ccc(C#N)cc2)cc1
Staphylococcus aureus [1]
  MIC: > 64 µM

## N#Cc1ccc(CCc2cccnc2)cc1
Staphylococcus aureus [1]
  MIC: > 64 µM

## N#Cc1ccc(CCC2CCc3ccccc3N2)cc1 (configuration not stated)
Staphylococcus aureus [1]
  MIC: 16 µM (≈ 4.2 µg/mL)

## N#Cc1ccc(/C=C/c2ccc(Cl)c(Cl)c2)cc1
Staphylococcus aureus [1]
  MIC: > 64 µM
